The source of these data is ChEMBL document CHEMBL2029317, “(Z)-2-(2-bromophenyl)-3-{[4-(1-methyl-piperazine)amino]phenyl}acrylonitrile (DG172): an orally bioavailable PPARβ/δ-selective ligand with inverse agonistic properties” (J Med Chem, 2012).

What is called IC50 is the concentration needed to halve the response being measured.

Active and inactive are the calls of the source. No cut-off for these calls is given here.

The first experiment addresses T1, Peroxisome proliferator-activated receptor delta (Mus musculus) (UniProt P35396).
T1 sequence (whole entry): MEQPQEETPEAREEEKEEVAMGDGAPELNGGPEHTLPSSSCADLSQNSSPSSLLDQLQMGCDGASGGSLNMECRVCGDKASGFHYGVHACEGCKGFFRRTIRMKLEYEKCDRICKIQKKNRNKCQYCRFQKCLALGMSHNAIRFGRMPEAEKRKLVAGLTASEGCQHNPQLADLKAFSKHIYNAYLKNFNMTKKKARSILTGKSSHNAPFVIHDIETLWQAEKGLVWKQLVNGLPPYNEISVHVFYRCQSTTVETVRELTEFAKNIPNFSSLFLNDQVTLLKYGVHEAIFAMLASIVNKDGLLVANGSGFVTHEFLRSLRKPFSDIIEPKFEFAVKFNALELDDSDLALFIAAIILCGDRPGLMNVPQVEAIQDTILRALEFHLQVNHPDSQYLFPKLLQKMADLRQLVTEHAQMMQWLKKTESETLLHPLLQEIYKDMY
Description: Displacement of fluormone Pan-PPAR Green from mouse recombinant GST-tagged PPARbeta/delta LBD at 1 uM after 60 mins by TR-FRET assay. The essentials: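 Competitive binding by LanthaScreen TR-FRET: recombinant GST-PPARβ/δ LBD, detected through a terbium-labelled anti-GST antibody, was incubated with Fluormone Pan-PPAR Green. Compound was tested at 1 μM. Read-out is the 520 nm/495 nm emission ratio after terbium excitation, as averages of triplicates ± SD.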
On the technique in general: TR-FRET usually uses a lanthanide donor and a delayed reading to cut background.
As to `N#C/C(=C\c1cccc(Br)c1)c1ccccc1`, the outcome was Active. Regarding `CN(C)c1ccc(/C=C(\C#N)c2ccccc2C(F)(F)F)cc1`, the outcome was Active. In the case of `N#C/C(=C\c1ccc(NC2CCCCC2)cc1)c1ccccc1`, the outcome was Active. As to `N#C/C(=C\c1ccc(Nc2ccccc2)cc1)c1ccccc1`, the result was Active. In the case of `CN(C)c1ccc(/C=C(\C#N)c2cccc(Cl)c2)cc1`, the outcome was Active. In the case of `N#C/C(=C\c1ccc(Br)cc1)c1ccccc1`, the result was Active.

For the compound `CN(C)c1ccc(/C=C(\C#N)c2ccccc2Br)cc1`, the outcome was Active. On the same count and under the same terms, for `N#C/C(=C\c1ccc(N2CCCCC2)cc1)c1ccccc1` the value was “Active”; for `CN(C)c1ccc(C(C#N)=Cc2ccccc2)cc1`, “inactive”; for `CN(C)c1ccc(/C=C(\C#N)c2ccccc2C#N)cc1`, “Active”.

On to `CN(C)c1ccc(/C=C/C=C(\C#N)c2ccccc2)cc1`, for which the outcome was inactive.

Regarding `CN(C)c1ccc(/C=C/c2ccccc2)cc1`, the result was inactive. For the compound `N#C/C(=C\c1ccc(C(F)(F)F)cc1)c1ccccc1`, the result was Active. Turning to `N#C/C(=C\c1ccc(N2CCNCC2)cc1)c1ccccc1`, the result was Active.

As to `CN(C)c1ccc(/C=C(\C#N)c2ccccc2I)cc1`, the outcome was Active. For `CN1CCN(c2ccc(/C=C(\C#N)c3ccccc3)cc2)CC1`, the result was Active. In the case of `N#C/C(=C\c1ccc(N2CCOCC2)cc1)c1ccccc1`, the outcome was Active. The same measure, in the same setting: for `CN(C)c1ccc(/C=C(\C#N)c2ccc(Cl)cc2)cc1` the value was “Active”; for `N#C/C(=C\c1ccccc1)c1ccccc1`, “Active”. As to `N#C/C(=C\c1ccc(N2CCCCCC2)cc1)c1ccccc1`, the result was Active. For `N#C/C(=C\c1ccc(N2CCCC2)cc1)c1ccccc1`, the result was Active. As to `COc1ccccc1/C(C#N)=C/c1ccc(N(C)C)cc1`, the outcome was Active. Turning to `N#C/C(=C\c1ccccc1Br)c1ccccc1`, the result was Active. For `CN(C)Cc1ccc(/C=C(\C#N)c2ccccc2)cc1`, the outcome was Active. `CN(C)c1ccc(/C=C(\C#N)c2ccc(F)cc2)cc1`: the outcome was Active. `N#C/C(=C\c1ccc(Cl)cc1)c1ccccc1`: the result was Active. With `CN(C)c1ccc(/C=C(\C#N)c2ccccc2[N+](=O)[O-])cc1`, the result was Active. For `CN(C)c1ccc(CC(C#N)c2ccccc2)cc1` (racemic), the outcome was inactive.

Regarding `CN(C)c1ccc(/C=C(\C#N)c2ccc([N+](=O)[O-])cc2)cc1`, the outcome was Active. As to `COc1ccc(/C=C(\C#N)c2ccccc2)cc1`, the outcome was Active. Take `CN(C)c1ccc(/C=C(\C#N)c2ccccc2F)cc1`: the outcome was Active. The same measure, in the same setting: under `COc1ccc(/C(C#N)=C/c2ccc(N(C)C)cc2)cc1` stands “Active”; under `CC1CCN(c2ccc(/C=C(\C#N)c3ccccc3)cc2)CC1`, “Active”. Regarding `N#C/C(=C\c1ccc(N)cc1)c1ccccc1`, the outcome was Active.

A further experiment has as its target T1, Peroxisome proliferator-activated receptor delta (Mus musculus). Description: Antagonist activity at PPARbeta/delta in mouse NIH3T3 cells coexpressing LexA assessed as decrease in L165,041-induced transcriptional activation at 1 uM after 48 hrs by luciferase reporter gene assay relative to control. The format is functional, cell-based. The essentials:
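NIH3T3 cells were transfected with LexA-PPARα, -PPARβ/δ or -PPARγ fusion plasmids plus the 7L-TATAi luciferase reporter. From 4 h post-transfection, cells received inhibitory ligand (1 μM) for 48 h. Agonists followed: GW7647 300 nM (PPARα), L165,041 1 μM (PPARβ/δ) or GW1929 300 nM (PPARγ), or agonist solvent. Induction is luciferase activity with agonist relative to solvent; triplicates with t test.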
Regarding `N#C/C(=C\c1ccc(N2CCCCC2)cc1)c1ccccc1`, the result was Active.

Another experiment addresses T2, Peroxisome proliferator-activated receptor delta (Mus musculus, UniProt P35396).
T2 sequence (P35396 whole entry): T1 sequence (whole entry)
Description: Inverse agonist activity at PPARbeta/delta in mouse C2C12 cells assessed as inhibition of Angptl4 expression after 24 hrs by RT-qPCR analysis. Format: functional, cell-based. For orientation: In qPCR the cycle at which signal appears reflects the starting amount.
`CN(C)c1ccc(/C=C(\C#N)c2ccccc2)cc1`: the IC50 was more than 500 nM.
